# Screens as filed in PubChem.
# Shown are actives, neighbours in structure and some others; about 3.5% of the full set was active somewhere.
# MrgX1 antagonist: antagonists of human MrgX1 receptor, primary screen, HEK293 cells, Fluo-4 calcium flux; Mas-related G-protein coupled receptor member X1 (Homo sapiens), Q96LB2; BAM8-22 antagonism; active compounds read low; actives 1.3% (n = 310,000); B-score at 10 µM;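 active = calcium-response B-score plate-corrected more than 3 library SD below zero, starting fluorescence within 5 deviations, no agonist response on first addition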;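 also: peak minus trough fluorescence over baseline after final BAM8-22 challenge near maximal dose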
# Target sequence (Q96LB2 whole entry, looked up): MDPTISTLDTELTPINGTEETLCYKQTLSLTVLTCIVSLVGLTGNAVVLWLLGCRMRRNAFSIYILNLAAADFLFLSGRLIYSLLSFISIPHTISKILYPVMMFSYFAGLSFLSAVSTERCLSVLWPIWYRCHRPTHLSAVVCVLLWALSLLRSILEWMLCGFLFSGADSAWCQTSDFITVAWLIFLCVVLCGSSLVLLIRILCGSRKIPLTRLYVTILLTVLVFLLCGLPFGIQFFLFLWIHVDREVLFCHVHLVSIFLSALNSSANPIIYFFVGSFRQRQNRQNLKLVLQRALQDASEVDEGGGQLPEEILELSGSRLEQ
# RGS4 block: RGS4 inhibitors, primary screen, cell-based, HEK293 M3R inducible RGS4, calcium flux | Fluo-4 calcium flux; active compounds read high; triggered by carbachol at its EC20 | B-score at 10 µM | actives 0.45% (n = 310,000);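 active = B-score, a plate-corrected calcium signal, over three deviations above library mean, with baseline fluorescence within five deviations of library mean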;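 also: RGS4 expression induced by doxycycline in cells with stable M3 receptor; B-score is computed from the integrated fluorescence ratio over baseline after carbachol; higher B-score means a larger calcium signal and so more RGS4 inhibition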
# Target sequence (P49798 whole entry, looked up): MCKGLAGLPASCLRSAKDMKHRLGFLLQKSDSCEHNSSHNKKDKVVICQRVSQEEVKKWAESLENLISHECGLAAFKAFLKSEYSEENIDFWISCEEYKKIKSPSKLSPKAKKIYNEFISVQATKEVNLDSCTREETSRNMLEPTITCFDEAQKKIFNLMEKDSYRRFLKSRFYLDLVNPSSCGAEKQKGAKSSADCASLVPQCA
# RGS4 act: RGS4 potentiators or activators, primary screen, cell-based, HEK293 M3R inducible RGS4, calcium flux | actives 0.92% (n = 310,000) | B-score at 10 µM | carbachol calcium flux Fluo4; active compounds read low | AID 463111, 2010;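 active = B-score of the integrated calcium signal more than 4 SD below the library mean, with starting fluorescence not abnormally high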;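 also: negative B-score means reduced calcium response which marks RGS4 activation or potentiation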
#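 test system = HEK293 cells with stable M3R and inducible RGS4 | schedule = recording 10 s baseline at 1 Hz, 100 s post-agonist | technique = Fluo4-AM (2 µM) calcium-flux fluorescence, kinetic read | measure = Agonist-evoked peak-minus-minimum fluorescence over baseline, integrated ratio, B score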
# MrgX1 allo act: positive allosteric modulators of MrgX1, primary screen, HEK293 cells, Fluo-4 calcium flux; Mas-related G-protein coupled receptor member X1 (Homo sapiens), Q96LB2; FDSS; active compounds read high; B-score at 10 µM; actives 0.63% (n = 310,000);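 active = plate-corrected calcium response at least 3 library SD above typical, normal starting fluorescence, not activating the receptor alone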;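 also: compound read alongside a low EC10 to EC30 dose of BAM8-22 agonist; peak minus trough fluorescence over baseline measured at the second addition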
# MrgX1 agonist: agonists of human MrgX1 receptor, primary screen, HEK293 cells, Fluo-4 calcium flux; Fluo-4 calcium fluorescence, agonist mode; active compounds read high; AID 588627, 2011; actives 0.44% (n = 310,000); B-score at 10 µM; Mas-related G-protein coupled receptor member X1 (Homo sapiens), Q96LB2;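 active = calcium response B-score plate-corrected fluorescence ratio at least 3 library SD, with starting fluorescence B-score inside 5 SD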
#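 System: HEK293 cells stably expressing human MrgX1 receptor; Dosing: test compound in the initial addition of three; Schedule: overnight plating, then 30 min 37 °C plus 30 min room-temperature dye loading; Detection: kinetic calcium dye fluorescence, Fluo-4 NW; Controls: per-plate positive and negative controls for Z′ factor.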
# MrgX1 antag conf: MrgX1 receptor antagonists, duplicate retest, confirmation, HEK293 cells, Fluo-4 calcium flux; shares compounds with MrgX1 antagonist; BAM8-22 calcium flux; active compounds read low; remaining BAM8-22 calcium response % of control (active compounds read low), % at 10 µM; actives 19% (n = 2,300); AID 602420, 2012;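 active = remaining agonist calcium response no higher than 100% minus 3 SD of agonist-only control wells, with starting fluorescence near control levels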;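 also: agonist BAM8-22 given at a near maximal EC90 to ECmax level; peak minus minimum fluorescence divided by baseline after agonist addition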
# HEK293 Ca flux: nonspecific calcium signal in parental HEK293, confirmation, counter-screen for MrgX1 antagonist project, parental HEK293 cells, Fluo-4 calcium flux; shares compounds with MrgX1 antagonist; Fluo-4 calcium fluorescence, FDSS; fluorescence ratio F(max-min)/F0 at 10 µM; actives 2% (n = 4,000); AID 624111, 2012;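 active = duplicate-averaged calcium fluorescence ratio at least three times the standard deviation of buffer wells, a nonspecific response in parental cells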
# HEK293 Ca counter: calcium response in parental HEK293 cells, primary screen, counter-screen for MrgX1 allosteric activator project, cell-based, Fluo-4 calcium flux, duplicate; AID 624114, 2012; fluorescence ratio F(max-min)/F0 at 10 µM; Fluo-4 fluorescence ratio; active compounds read high; shares compounds with MrgX1 antagonist; actives 0.4% (n = 4,000);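 active = calcium fluorescence ratio, averaged over duplicates, at least 3 SD of the buffer-well ratio, meaning a nonspecific response in receptor-free cells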;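 also: untransfected parental HEK293 lacking MrgX1 used as counterscreen for MrgX1 allosteric activators; fluorescence change taken during the second addition on a kinetic imager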
# HEK293 Ca cntr2: calcium response in parental HEK293 cells, primary screen, counter-screen for MrgX1 agonist project, cell-based, Fluo-4 calcium flux, duplicate, agonist mode; shares compounds with MrgX1 antagonist; Fluo-4 calcium fluorescence (FDSS); active compounds read high; fluorescence ratio F(max-min)/F0 at 10 µM; actives 8.7% (n = 4,000); AID 624115, 2012;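 active = calcium fluorescence ratio at least three times the spread of buffer wells, meaning a non-specific response in parental cells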
# Starred values were filed as active, the others as inactive; i = inactive; · = no result given.
SMILES,MrgX1 antagonist,RGS4 block,RGS4 act,MrgX1 allo act,MrgX1 agonist,MrgX1 antag conf,HEK293 Ca flux,HEK293 Ca counter,HEK293 Ca cntr2
COC(=O)C(O)(c1ccc(N(C)C(=O)c2ccc(Cl)c(Cl)c2)cc1)C(F)(F)F (stereo not given),-7.79*,i,i,i,i,i,i,i,i
COc1ccc(C(=O)Oc2cccc3cccnc23)cc1S(=O)(=O)N1CCOCC1,-5.97*,i,i,i,i,i,i,i,i
CCCCCn1c(=O)c(C(=O)NC(C)c2ccccc2)c(O)c2ccccc21 (stereo not given),-4.75*,i,i,i,i,i,i,i,i
CSc1ccc(C(=O)C2CCCN(Cc3cc4ccccc4[nH]3)C2)cc1 (stereo not given),-5.15*,i,-7.12*,i,i,79.4%*,i,i,i
COC(=O)c1ccc(NC(=O)CSc2nc3ccc(N4C(=O)C5C6C=CC(C6)C5C4=O)cc3s2)cc1 (stereo not given),-7.39*,i,i,i,i,55.4%*,i,i,i
COc1ccc(C(=O)C2CCCN(Cc3cnc(C)s3)C2)cc1OC (stereo not given),i,i,i,i,i,·,·,·,·
Cn1cccc1/C=C1\C(=O)NC(=O)N(Cc2ccco2)C1=O,·,i,i,·,·,·,·,·,·
CCOc1cc2c(cc1OCC)-n1cccc1C(c1ccc(OC(F)F)cc1)NC2 (stereo not given),-9.98*,i,i,i,i,42.5%*,i,i,i
CCC[N+]12CCC(CC1)C(C(O)(c1ccccc1)c1ccccc1)C2 (stereo not given),i,i,i,i,i,·,·,·,·
COc1ccc(C(=O)CN2CCOCC2)cc1F,-5.17*,i,i,i,i,i,i,i,i
O=C(CCc1ccccc1)N1C[C@H]2C[C@@H](C1)c1cccc(=O)n1C2,i,i,i,i,i,·,·,·,·
Cc1cccc(NP(=O)(Oc2ccccc2)Oc2ccccc2)c1C,i,i,i,i,i,·,·,·,·
Cc1nn(Cc2ccccc2)c(C)c1C(=O)NCc1ccccc1,i,i,i,i,i,·,·,·,·
Nc1ccc([As](=O)(O)O)cc1,-6.01*,i,i,i,i,i,i,i,i
CCCC1=C(C(=O)OCC)C2(C(=O)Nc3ccccc32)C(C#N)=C(N)O1 (stereo not given),-4.59*,i,i,i,i,i,i,i,i
CN1CCc2nc(SCc3cccc(Br)c3)c(C#N)cc2C1,-4.73*,i,i,i,i,i,i,i,i
COc1ccc(CCNC2CCCCC2)cc1OC,i,i,i,i,i,·,·,·,·
O=c1[nH]c(=S)n(Cc2ccc(F)cc2)c(O)c1/C=N/N1CCCCCC1,i,i,i,i,i,·,·,·,·
CN(C)CC#CCC(O)(c1ccccc1)C1CCCC1 (stereo not given),i,i,i,i,i,·,·,·,·
COC(=O)C1CN(C#N)N(c2ccc(Cl)cc2)C12c1ccccc1-c1ccccc12 (stereo not given),i,i,i,i,i,·,·,·,·
O=C1NC(=O)C(CCc2ccccn2)(Cc2ccc3c(c2)OCO3)C(=O)N1CCc1ccccc1 (stereo not given),-5.24*,i,i,i,i,i,i,i,i
N=Cc1c(O)n(-c2ccccc2)c(=O)n(-c2ccccc2)c1=O,i,i,i,i,i,·,·,·,·
Cc1nnc(SCc2nc3ccccc3c(=O)n2-c2ccccc2Cl)n1N,-8.23*,i,i,i,i,82.4%*,i,i,i
O=C(Cn1cc(C=C2C(=O)NC(=O)NC2=O)c2ccccc21)NCC1CCCO1 (stereo not given),i,i,i,i,i,·,·,·,·
CC(C)CNC(=O)c1c(N)n(Cc2ccc3c(c2)OCO3)c2nc3ccccc3nc12,-5.96*,i,i,i,i,i,i,i,53.6*
